Screening data (PubChem BioAssay)
MT stabilize HCS: microtubule stabilizers in HeLa cells, primary screen, imaging, high-content imaging; 0.83% of 200,000 active; % tubulin-high responders, % at 10 µM; HeLa tubulin immunostaining HCS, 24 h; share of cells brighter than vehicle mean+2SD;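 active = plate Z-score above 3 for both tubulin-high and condensed-nucleus cell shares, with cell loss under 80%, at 10 µM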;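 note: anti alpha tubulin signal scored within the nucleus-defined area of each cell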
Dynein cargo inh: inhibitors of GR-EGFP nuclear translocation, primary screen, dynein cargo transport inhibitor project, imaging, high-content, 3617.4 mouse cells. test concentration mostly 20 µM; stimulated with dexamethasone, 1 µM; stronger effect = lower value. z-score, hits read low. 0.47% of 220,000 active;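 active = plate z-score of nuclear minus cytoplasmic receptor signal below a set negative limit, without overly bright fluorescence or cell loss, cut at about -3.5 in these data, passing the limit was not always enough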;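 note: z-score of nuclear minus cytoplasmic ring GR-EGFP intensity difference per well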
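Medium: Induction medium lacking tetracycline, stripped serum | Probe or stimulus: 1.0 µM final dexamethasone stimulus | Schedule: 48 h induction, then 1 h compound, then 30 min agonist, 37 °C | Signal: Automated 10x imaging of fixed Hoechst-stained cells | Evaluation: Per-cell GR-EGFP intensity, nucleus versus surrounding cytoplasmic ring, well-averaged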
L major viab: Leishmania major promastigote growth inhibition, primary screen; Leishmania major promastigotes, resazurin fluorescence viability; inhibition, % at 10 µM; 9% of 200,000 active; in the data active = inhibition above about 50%;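 note: promastigotes grown with compound for 44 hours at 28 °C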
b-catenin transl: modulators of beta-catenin nuclear translocation, primary screen, imaging, HeLa cells, immunofluorescence, high-content. nuclear translocation activity, % at 5 µM. 0.3% of 190,000 active. AID 1665, 2009;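 active = nuclear translocation activity above 50% at 5 µM, with a well cell count of 50 or more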;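 note: per-cell ratio of nuclear to cytoplasmic median beta-catenin stain intensity; plate controls were DMSO negative control for no effect and GSK-3 inhibitor IX positive control for full effect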
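Test system: human HeLa cells, native beta-catenin. Compound dosing: 5 µM primary single dose, 0.1% DMSO, 0.02–20 µM confirmation series. Incubation: compound exposure 24 h at 37°C. Detection: beta-catenin immunostaining with DAPI counterstain, 20x imaging, 6 fields/well. Read-out basis: Nuclear/cytoplasmic beta-catenin signal ratio, % activation.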
HSV replic up: enhancers of HSV replication in host cells, fold increase, host cell viability | HSV replication augmentation in cells | maximum fold increase | 0.005% of 220,000 active | AID 1956, 2009; in the data active = maximum fold increase above about 1.5; tested in PC3 cells
An asterisk follows results filed as active; i = inactive; . = no result shown. This is a sample that favours compounds with a hit; in the whole collection about 8.9% have one here.

SMILES	MT stabilize HCS	Dynein cargo inh	L major viab	b-catenin transl	HSV replic up
O=c1[nH]c2ccccc2nc1/C=C/c1ccc(F)cc1	5	-3	-6	-1	i
Oc1ccc(C2=NNC(=NCc3ccc4c(c3)OCO4)SC2)c(O)c1	11	-0.24	-5	117*	i
O=C(NCc1ccncc1)C(=O)NCC(c1ccco1)N1CCN(c2ccc(F)cc2)CC1 (stereo not given)	1	0.73	55*	5	i
Cc1cc(NC(=O)CCC(=O)N(c2ccccc2)C(C(=O)NC2CCCC2)c2cccs2)no1 (stereo not given)	3	-0.37	8	-3	i
COc1cc(C2Nc3ccc4ncccc4c3C3=C2C(=O)CCC3)cc(OC)c1O (stereo not given)	48*	-0.19	-3	0	i
COc1ccc(N2CCN(C(=O)c3ccccc3Br)CC2)c([N+](=O)[O-])c1	1	0.056	-5	1	i
O=C(CN1C(=O)COc2ccccc21)N(Cc1cccnc1)Cc1ccccc1F	3	-0.45	96*	0	i
Fc1ccc(C2CC(c3ccc(F)cc3)n3ncnc3N2)cc1 (stereo not given)	5	-0.97	1	-6	i
CCCCc1nc2sc3c(SCC(=O)NCc4ccco4)ncnc3c2c2c1CCC2	33*	-0.72	1	17	i
O=C(NC(C(=O)N/N=C/c1ccccc1)c1n[nH]c(=O)c2ccccc12)c1ccccc1 (stereo not given)	2	-1.7	10	1	.
Cc1ccc(/C=C/C(=O)Nc2nnc(C)s2)o1	3	-0.3	55*	-4	i
Cc1cccc(NC(=O)CSc2ccc(-c3ccco3)nn2)c1	3	0.45	19	-1	i
C=CCNc1nc(Nc2ccc([N+](=O)[O-])cc2)nc(N2CCCC2)n1	2	-1.2	81*	1	i
Cc1ccc(-n2c(C)cc(-c3csc(N)n3)c2C)cc1	4	1.6	67*	3	i
O=C(O)C(Cc1ccccc1)N1C(=O)/C(=C/c2cccs2)SC1=S (stereo not given)	2	-0.6	-6	1	i
CCCCOc1ccccc1NC(=O)C=C(C)C	5	-1.5	4	1	i
Cc1ccc(NC(=O)CCn2nnc3ccccc32)cc1	3	0.85	1	0	i
Cc1ccc2nc(-c3ccccn3)c(NC3CCCC3)n2c1	3	-0.48	100*	1	i
O=C(CCc1ccc(S(=O)(=O)N2CCOCC2)cc1)Nc1nc(COc2ccccc2)cs1	4	-0.74	96*	-4	.
O=S(=O)(c1cnc[nH]1)N1CCc2ccccc21	4	-0.029	61*	0	i
Cc1ccccc1OCCn1cc(/C=C(\C#N)C(=O)NCc2ccco2)c2ccccc21	3	-0.14	19	3	i
CN(C)S(=O)(=O)c1ccc(N2CCCC2)c(C(=O)Nc2nc(-c3cc(F)ccc3F)cs2)c1	2	0.11	84*	.	i
CCC(=O)N(CC(=O)Nc1sc(C)c(C)c1C(N)=O)C1CCCC1	2	-0.69	-5	-1	i
Cc1cccc2cc(CN(Cc3cccnc3)C(=S)NCCCN(C)C)c(=O)[nH]c12	1	-1	-7	0	i
CC(=O)NC1=C(NC2CCS(=O)(=O)C2)C(=O)c2ccccc2C1=O (stereo not given)	8	-2.3	11	2	i
SMILES	MT stabilize HCS	Dynein cargo inh	L major viab	b-catenin transl	HSV replic up
Cc1sc(NC(=O)c2ccccc2)c(C#N)c1-c1ccccc1	2	0.47	46	-2	i
CC1CCN(c2[nH]c(=S)c(C#N)c3c2CCCC3)CC1	1	-0.95	100*	0	i
CC(C)(C)C1CC=C2C(C#N)=C(N)C(C#N)(C#N)C(c3cccs3)C2C1 (stereo not given)	2	-3.3	33	.	i
CN1CCN(CC(=O)N(Cc2c(C#N)c3ccccc3n2C)c2ccccc2)CC1	2	-0.72	100*	.	i
Cc1ccc2[nH]c(=O)c(CN(Cc3ccco3)C(=O)c3cccs3)cc2c1	4	1.4	3	.	i
COc1ccc(CCNC(=O)COC(=O)C23CC4CC(CC(Br)(C4)C2)C3)cc1	3	1.8	56*	.	i
CCOC(=O)Cc1csc(NC(=O)c2ccc(Cl)nc2)n1	37*	0.26	1	1	i
